MIC data for four compounds are collected here from ChEMBL document CHEMBL1649451, “In vivo selection of reduced susceptibility to carbapenems in Acinetobacter baumannii related to ISAba1-mediated overexpression of the natural bla(OXA-66) oxacillinase gene” (2009).

Converted amounts (≈) assume the structure as drawn.

Assay type in all cases: functional
The test system of test [1] is Acinetobacter baumannii. Briefly: Antimicrobial activity against carbapenem-resistant Acinetobacter baumannii isolate A2 by Etest method. An outline of the steps:
(§1)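 Etest strips on Mueller-Hinton agar, incubated at 37°C; MIC read from strip for clinical A. baumannii isolates A1 and A2 (clonally related, genotyped by ApaI PFGE).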

Test [2] has as its system Acinetobacter baumannii. Briefly: Antimicrobial activity against carbapenem-susceptible Acinetobacter baumannii isolate A1 by Etest method. The method, boiled down:
as §1

In test [3] the test system is Acinetobacter baumannii. Briefly: Antimicrobial activity against bla OXA-66 gene-deficient Acinetobacter baumannii isolate A2 by Etest method. The method, boiled down:
as §1

Regarding `CO[C@H]1/C=C/O[C@@]2(C)Oc3c(C)c(O)c4c(O)c(c(/C=N/N5CCN(C)CC5)c(O)c4c3C2=O)NC(=O)/C(C)=C\C=C\[C@H](C)[C@H](O)[C@@H](C)[C@@H](O)[C@@H](C)[C@H](OC(C)=O)[C@@H]1C` [RIFAMPIN], the MIC (usually the lowest concentration found to suppress growth) against Acinetobacter baumannii [1] was 8 µg/mL (≈ 9.72 µM); in the test with Acinetobacter baumannii [2] it was 8 µg/mL (≈ 9.72 µM); against Acinetobacter baumannii [3] it was 128 µg/mL (≈ 156 µM).
Take `CC(C)(O/N=C(\C(=O)N[C@@H]1C(=O)N2C(C(=O)[O-])=C(C[n+]3ccccc3)CS[C@H]12)c1csc(N)n1)C(=O)O` [CEFTAZIDIME]: the MIC with Acinetobacter baumannii [1], in the test with Acinetobacter baumannii [2] and in the test on Acinetobacter baumannii [3] was 128 µg/mL (≈ 234 µM) in each case.
Take `C[C@@H](O)[C@H]1C(=O)N2C(C(=O)O)=C(SCCNC=N)C[C@H]12` [IMIPENEM ANHYDROUS]: the figures for the minimal inhibitory concentration (MIC) with Acinetobacter baumannii [1], with Acinetobacter baumannii [2] and in the test on Acinetobacter baumannii [3] were 4 µg/mL (≈ 13.4 µM), 2 µg/mL (≈ 6.68 µM) and 0.5 µg/mL (≈ 1.67 µM), respectively.
The corresponding values for `C[C@@H](O)[C@H]1C(=O)N2C(C(=O)O)=C(S[C@@H]3CN[C@H](C(=O)N(C)C)C3)[C@H](C)[C@H]12` [MEROPENEM] are 6 µg/mL (≈ 15.6 µM), 3 µg/mL (≈ 7.82 µM) and 0.5 µg/mL (≈ 1.3 µM).
